Legend:
Rattus norvegicus [1] = test: In vivo inhibition of adjuvant arthritis in rats; assay type: functional
[2] = target: Prostaglandin G/H synthase 1 (Homo sapiens, UniProt P23219)
Rattus norvegicus [3] = test: In vivo inhibition of carrageenan-induced hyperalgesia in rats; assay type: functional
Method in brief: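 Fasted male Wistar rats (200-230 g) given oral drug, then 0.1 mL 1% carrageenan into the left hind paw 1 h later. At 5 h, walking difficulty was scored 0-2 by a blinded observer. Percentage inhibition was taken against vehicle, and ED50 was found by linear regression over four doses (6-8 rats/group).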

Rattus norvegicus [4] = test: Inhibition of carrageenan paw edema in rats; assay type: functional
Method in brief: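 Fasted male Wistar rats (150-175 g, 6/group) dosed orally in 0.5% methyl cellulose/0.1% Tween (10 mL/kg). One hour later, 0.1 mL 1% carrageenan in saline was given subcutaneously into the left hind paw.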

Rattus norvegicus [5] = test: Effect on non perforated ulcers(NPU) at the dose of 100 mg/kg.; assay type: functional
Method in brief: (§1)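 Male Wistar rats (150-175 g), fed freely, 10/group, dosed orally once daily for 4 consecutive days in 0.5% methyl cellulose/0.1% Tween. Anaesthetised 24 h after last dose; cardiac blood taken for hemoglobin. Whole intestine opened and scored macroscopically for perforated and nonperforated ulcers (index 0-3); value is ulcer score per incidence (% animals with ulcers).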

Rattus norvegicus [6] = species: Rattus norvegicus; test: Hemoglobin levels in the different assays ranged from 11.5-14.7 g/dl.; assay type: functional
Rattus norvegicus [7] = test: In vivo inhibition of pyresis in rats; assay type: functional
Method in brief: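 Male Wistar rats (180-200 g, 6/group) were injected subcutaneously with 15% yeast extract in saline ([…]) and fasted overnight. Next morning rectal temperature was taken, and oral dosing followed 1 h later. Temperature was recorded hourly for 5 h.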

Rattus norvegicus [8] = test: In vivo inhibition of carrageenan-induced air pouch in rats; assay type: functional
Method in brief: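 Air pouch made in fasted male Wistar rats (150-175 g, 6/group) by injecting 20 mL air subcutaneously on the back on day 0. Oral gavage on day 3, then 5 mL 0.4% carrageenan into the pouch 1 h later.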

Rattus norvegicus [9] = test: Effect on perforated ulcers(PU) at the dose of 100 mg/kg.; assay type: functional; method in brief: as §1
Rattus norvegicus [10] = test: Effect on perforated ulcers(PU) at the dose of 10 mg/kg.; assay type: functional; method in brief: as §1
Rattus norvegicus [11] = test: Effect on non perforated ulcers(NPU) at the dose of 10 mg/kg.; assay type: functional; method in brief: as §1

Chain of Prostaglandin G/H synthase 1 (P23219 whole entry): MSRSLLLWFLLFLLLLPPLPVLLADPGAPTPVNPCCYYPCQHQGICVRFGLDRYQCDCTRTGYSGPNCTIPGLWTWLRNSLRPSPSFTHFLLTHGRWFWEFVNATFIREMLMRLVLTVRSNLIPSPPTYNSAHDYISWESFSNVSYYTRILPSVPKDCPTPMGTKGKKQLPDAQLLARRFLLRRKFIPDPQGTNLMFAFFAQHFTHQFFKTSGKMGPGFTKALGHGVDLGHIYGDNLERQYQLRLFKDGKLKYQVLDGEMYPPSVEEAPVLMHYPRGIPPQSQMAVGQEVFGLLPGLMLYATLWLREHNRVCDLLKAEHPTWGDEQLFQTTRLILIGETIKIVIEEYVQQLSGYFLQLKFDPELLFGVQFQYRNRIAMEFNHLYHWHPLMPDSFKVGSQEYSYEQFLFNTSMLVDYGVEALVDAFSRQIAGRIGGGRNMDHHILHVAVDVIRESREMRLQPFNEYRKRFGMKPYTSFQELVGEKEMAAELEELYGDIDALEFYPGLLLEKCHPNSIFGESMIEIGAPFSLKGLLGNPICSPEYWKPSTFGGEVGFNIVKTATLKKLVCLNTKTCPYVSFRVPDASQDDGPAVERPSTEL

SMILES	ED50 (Rattus norvegicus [1]) [mg/kg]	IC50 [2] [µM]	ED50 (Rattus norvegicus [3]) [mg/kg]	ED35 (Rattus norvegicus [4]) [mg/kg]	Ulcer score (Rattus norvegicus [5])	Hgb levels (Rattus norvegicus [6]) [g/dL]	ED50 (Rattus norvegicus [7]) [mg/kg]	ED35 (Rattus norvegicus [8]) [mg/kg]	Ulcer score (Rattus norvegicus [9])	Ulcer score (Rattus norvegicus [10])	Ulcer score (Rattus norvegicus [11])
CS(=O)(=O)c1ccc(-c2coc(=O)n2-c2ccc(F)cc2)cc1	2.8	5.1	2.5	0.6	–	–	–	–	–	–	–
Cc1cccc(-n2c(-c3ccc(S(N)(=O)=O)cc3)c(C)oc2=O)c1	–	16.9	–	–	–	–	–	–	–	–	–
COc1ccc(-n2c(-c3ccc(S(N)(=O)=O)cc3)coc2=O)cc1F	–	5.1	–	3	–	–	–	–	–	–	–
Cc1cccc(-n2c(-c3ccc(S(N)(=O)=O)cc3)coc2=O)c1	0.6	6.6	7.2	0.9	0	12.8	1.8	0.47	0	–	–
NS(=O)(=O)c1ccc(-c2coc(=O)n2-c2ccc(Cl)c(Cl)c2)cc1	–	1.5	–	–	–	–	–	–	–	–	–
NS(=O)(=O)c1ccc(-c2coc(=O)n2-c2ccc(C(F)(F)F)cc2)cc1	1	> 100	8.1	2.4	0	11.5	11	2.6	0	–	–
NS(=O)(=O)c1ccc(-c2coc(=O)n2-c2cccc3ccccc23)cc1	–	37.1	–	–	–	–	–	–	–	–	–
Cc1ccc(-n2c(-c3ccc(S(C)(=O)=O)cc3)coc2=O)cc1	–	11.6	–	–	–	–	–	–	–	–	–
CCc1ccc(-n2c(-c3ccc(S(C)(=O)=O)cc3)coc2=O)cc1	–	42.4	–	–	–	–	–	–	–	–	–
NS(=O)(=O)c1ccc(-c2coc(=O)n2-c2cccc(Cl)c2)cc1	–	10.8	–	1.3	–	–	–	–	–	–	–
CS(=O)(=O)c1ccc(-c2coc(=O)n2-c2ccc(C(F)(F)F)cc2)cc1	–	> 100	–	–	–	–	–	–	–	–	–
NS(=O)(=O)c1ccc(-c2coc(=O)n2-c2ccc(C(=O)O)cc2)cc1	–	> 100	–	–	–	–	–	–	–	–	–
CS(=O)(=O)c1ccc(-c2coc(=O)n2-c2ccc(F)cc2F)cc1	2.5	6.94	21	1.4	–	–	–	–	–	–	–
Cc1oc(=O)n(-c2ccc(Cl)c(Cl)c2)c1-c1ccc(S(N)(=O)=O)cc1	1.6	8.7	3	4.4	0	14.6	8.7	0.85	0	–	–
NS(=O)(=O)c1ccc(-c2coc(=O)n2-c2ccccc2F)cc1	0.27	27.9	2.7	1.7	0	11.6	1.2	1.6	0	–	–
NS(=O)(=O)c1ccc(-c2coc(=O)n2C2CCCCC2)cc1	–	> 100	–	–	–	–	–	–	–	–	–
Cc1ccccc1-n1c(-c2ccc(S(N)(=O)=O)cc2)coc1=O	–	29	–	–	–	–	–	–	–	–	–
NS(=O)(=O)c1ccc(-c2coc(=O)n2-c2ccc(F)cc2F)cc1	–	15.3	–	–	–	–	–	–	–	–	–

SMILES	ED50 (Rattus norvegicus [1]) [mg/kg]	IC50 [2] [µM]	ED50 (Rattus norvegicus [3]) [mg/kg]	ED35 (Rattus norvegicus [4]) [mg/kg]	Ulcer score (Rattus norvegicus [5])	Hgb levels (Rattus norvegicus [6]) [g/dL]	ED50 (Rattus norvegicus [7]) [mg/kg]	ED35 (Rattus norvegicus [8]) [mg/kg]	Ulcer score (Rattus norvegicus [9])	Ulcer score (Rattus norvegicus [10])	Ulcer score (Rattus norvegicus [11])
CS(=O)(=O)c1ccc(-c2coc(=O)n2-c2ccc(Cl)cc2)cc1	–	13.6	–	10	–	–	–	–	–	–	–
CS(=O)(=O)c1ccc(-c2coc(=O)n2-c2ccccc2F)cc1	> 3	13.4	32	2.4	–	–	–	–	–	–	–
COc1ccc(-n2c(-c3ccc(S(N)(=O)=O)cc3)coc2=O)cc1	–	0.9	–	–	–	–	–	–	–	–	–
Cc1ccc(-n2c(-c3ccc(S(N)(=O)=O)cc3)coc2=O)cc1	0.34	10.9	3.8	0.7	0	12.9	3.3	1.7	0	–	–
NS(=O)(=O)c1ccc(-c2coc(=O)n2-c2ccc(Cl)cc2)cc1	0.2	7	0.5	1.6	2.1	12.5	2.3	1.2	3	–	–
NS(=O)(=O)c1ccc(-c2coc(=O)n2-c2ccc(F)cc2)cc1	0.6	13.2	3.9	2	0	12.6	2.4	0.4	0	–	–
NS(=O)(=O)c1ccc(-c2coc(=O)n2-c2ccccc2Cl)cc1	–	35.4	–	–	–	–	–	–	–	–	–
CS(=O)(=O)c1ccc(-c2coc(=O)n2-c2ccccc2)cc1	–	33.6	–	–	–	–	–	–	–	–	–
NS(=O)(=O)c1ccc(-c2coc(=O)n2-c2ccccc2)cc1	0.15	24.4	1.1	0.4	0	14.8	0.5	1.2	0	–	–
Cc1oc(=O)n(-c2ccc(F)cc2)c1-c1ccc(S(N)(=O)=O)cc1	3	45.8	14	1.1	–	–	–	–	–	–	–
CCc1ccc(-n2c(-c3ccc(S(N)(=O)=O)cc3)coc2=O)cc1	–	10.4	–	–	–	–	–	–	–	–	–
NS(=O)(=O)c1ccc(-c2coc(=O)n2-c2cccc(C(=O)O)c2)cc1	–	> 100	–	–	–	–	–	–	–	–	–
Cc1ccc(-n2c(-c3ccc(S(N)(=O)=O)cc3)c(C)oc2=O)cc1	–	43.5	–	2.6	–	–	–	–	–	–	–
COc1ccc(-n2c(-c3ccc(S(N)(=O)=O)cc3)coc2=O)cc1Cl	–	5.8	–	2.4	–	–	–	–	–	–	–
Cc1oc(=O)n(-c2ccccc2)c1-c1ccc(S(N)(=O)=O)cc1	> 3	49.3	7.7	1.7	–	–	–	–	–	–	–
Cc1ccc(-c2cc(C(F)(F)F)nn2-c2ccc(S(N)(=O)=O)cc2)cc1 [CELECOXIB]	0.5	–	6.2	1.1	0	13.2	0.6	3	0	–	–
COc1ccc2c(c1)c(CC(=O)O)c(C)n2C(=O)c1ccc(Cl)cc1 [INDOMETHACIN]	0.22	–	1.2	1	–	5.7	1.5	2	–	280	300
COc1ccc2cc([C@H](C)C(=O)O)ccc2c1 [NAPROXEN]	6.1	–	5.2	0.45	–	7.5	0.8	1.4	–	–	–

From ChEMBL document CHEMBL1133663, “Synthesis and biological evaluation of 3,4-diaryloxazolones: A new class of orally active cyclooxygenase-2 inhibitors” (J Med Chem, 2000)
